Results reported in ChEMBL document CHEMBL1159110, “Mevalonate analogues as substrates of enzymes in the isoprenoid biosynthetic pathway of Streptococcus pneumoniae” (Bioorg Med Chem, 2010).
Activity calls are given as the source filed them. The rule behind the calls is not given here.

Key:
Streptococcus pneumoniae [1] = assay: Activity of Streptococcus pneumoniae phosphomevalonate kinase expressed in Escherichia coli by pyruvate kinase/lactate dehydrogenase coupled assay
In short: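 S. pneumoniae PMK was expressed in E. coli as His6-GST fusion, with tags removed. Substrates were the phosphorylated analogues, compared with phosphomevalonate. ADP formation was linked 1:1 to NADH oxidation via pyruvate kinase (10.0 units/ml) and lactate dehydrogenase (20.0 units/ml), monitored at 386 nm. Conditions: ATP 4.0 mM, MgCl2 5.0 mM, NADH 0.82 mM, PEP 1.0 mM, KCl 50 mM, β-mercaptoethanol 20.0 mM, Hepes/K+ 50 mM pH 8.0, 25 °C.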

Streptococcus pneumoniae [2] = assay: Activity of Streptococcus pneumoniae mevalonate kinase expressed in Escherichia coli by pyruvate kinase/lactate dehydrogenase coupled assay
In short: (§1)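 S. pneumoniae MK expressed in E. coli as His6-GST fusion, with tags removed. Lactone analogues were hydrolysed in 2.0 M LiOH (rt, 1 h), titrated to pH 7.0, and used as racemic acids. ADP formation was coupled to NADH oxidation (pyruvate kinase 10.0 units/ml, lactate dehydrogenase 20.0 units/ml), read continuously at 386 nm. Buffer: ATP 4.0 mM, MgCl2 5.0 mM, NADH 0.82 mM, PEP 1.0 mM, KCl 50 mM, β-mercaptoethanol 20.0 mM, Hepes/K+ 50 mM pH 8.0, 25 °C. Progress curves were compared with mevalonate.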

Streptococcus pneumoniae [3] = assay: Activity of Streptococcus pneumoniae mevalonate kinase expressed in Escherichia coli assessed as enzyme activity by pyruvate kinase/lactate dehydrogenase coupled assay relative to mevalonate; in short: as §1
[4] = Binding affinity to Streptococcus pneumoniae mevalonate kinase

Structure (SMILES)	Activity (Streptococcus pneumoniae [1])	Activity (Streptococcus pneumoniae [2])	Activity (Streptococcus pneumoniae [3]) [%]	Ki [4] [nM]
CC(C)CC(O)(CCO)CC(=O)O (racemic)	Active	Active	–	–
C=CC(O)(CCO)CC(=O)O (racemic)	Active	Active	–	–
CCC(O)(CCO)CC(=O)O (racemic)	Active	Active	–	–
C=C(C)C(O)(CCO)CC(=O)O (racemic)	–	–	< 0.0025	–
C#CC(O)(CCO)CC(=O)O (racemic)	Active	Active	–	–
O=C(O)CC(O)(CCO)C1CC1 (racemic)	Active	Active	–	–

Other lines, results leading:

Activity (Streptococcus pneumoniae [1])	Activity (Streptococcus pneumoniae [2])	Activity (Streptococcus pneumoniae [3]) [%]	Ki [4] [nM]	Structure (SMILES)
–	–	< 0.0025	–	CC(C)C(O)(CCO)CC(=O)O (racemic)
Active	Active	–	–	CCCC(O)(CCO)CC(=O)O (racemic)
–	–	< 0.0025	–	CC#CC(O)(CCO)CC(=O)O (racemic)
–	–	–	500	C[C@@](O)(CCOP(=O)(O)OP(=O)(O)O)CC(=O)O [DIPHOSPHOMELAVONATE]
–	–	< 0.0025	–	CCCCC(O)(CCO)CC(=O)O (racemic)
Active	Active	–	–	C=CCC(O)(CCO)CC(=O)O (racemic)
